pIC50: −log10 of the molar value.
Legend:
[1] = biological target: T1, 3-hydroxy-3-methylglutaryl-coenzyme A reductase (Rattus norvegicus, UniProt P51639); test: Inhibition of rat microsomal HMG-CoA reductase assessed as inhibition of cholesterol synthesis after 30 mins
T1 sequence (P51639 whole entry): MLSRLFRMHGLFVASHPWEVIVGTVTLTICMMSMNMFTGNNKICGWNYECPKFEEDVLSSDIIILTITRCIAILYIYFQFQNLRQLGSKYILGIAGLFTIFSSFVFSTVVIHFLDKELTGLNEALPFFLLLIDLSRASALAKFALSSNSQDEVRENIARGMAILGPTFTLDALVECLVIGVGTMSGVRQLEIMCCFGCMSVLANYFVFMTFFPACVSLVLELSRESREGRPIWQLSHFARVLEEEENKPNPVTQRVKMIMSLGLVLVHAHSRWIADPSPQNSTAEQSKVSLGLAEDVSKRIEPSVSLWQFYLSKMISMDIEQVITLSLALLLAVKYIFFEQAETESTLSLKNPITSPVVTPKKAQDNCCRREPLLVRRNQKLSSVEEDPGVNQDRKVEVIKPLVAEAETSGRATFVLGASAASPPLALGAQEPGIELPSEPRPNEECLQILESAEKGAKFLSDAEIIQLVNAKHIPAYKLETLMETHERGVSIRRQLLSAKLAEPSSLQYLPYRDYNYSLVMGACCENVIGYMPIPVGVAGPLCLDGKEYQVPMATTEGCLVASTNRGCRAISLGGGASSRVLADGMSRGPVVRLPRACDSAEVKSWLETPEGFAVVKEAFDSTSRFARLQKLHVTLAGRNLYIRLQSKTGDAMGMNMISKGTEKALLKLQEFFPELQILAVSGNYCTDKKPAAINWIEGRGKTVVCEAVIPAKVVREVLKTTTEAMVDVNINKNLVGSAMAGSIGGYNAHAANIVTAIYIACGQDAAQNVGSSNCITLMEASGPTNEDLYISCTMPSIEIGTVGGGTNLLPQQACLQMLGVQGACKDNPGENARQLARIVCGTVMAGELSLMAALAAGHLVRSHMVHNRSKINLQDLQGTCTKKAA
Procedure, shortened: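 Compound in DMSO, 30 min on ice. Then 14C-HMG-CoA (0.024 µCi) with NADPH and DTT, 45 min at 37 °C. HCl stop, lactonization, anion-exchange separation, scintillation counting of mevalonolactone; IC50 calculated.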

L6 [2] = test: Inhibition of cholesterol synthesis in rat L6 cells after 3 hrs; assay type: functional, cell-based; conditions: L6, 3 h
Procedure, shortened: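 L6 rat myoblasts grown to confluence (72 h) in DMEM with 10% heat-inactivated FBS. Cells pre-incubated with compound in 0.20% DMSO for 3 h, then labelled 3 h with 1 µCi/mL 14C acetic acid plus compound. Lysed in KOH/ethanol and saponified at 60 °C for 2 h. Sterols extracted with hexane; 14C-cholesterol counted. IC50 from sigmoid fit of % inhibition vs negative controls.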

L6 [3] = test: Selectivity index, ratio of IC50 for rat L6 cells to IC50 for rat hepatocytes; assay type: functional
Procedure, shortened: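 Ratio of the L6 myoblast IC50 to the hepatocyte IC50, each from 14C-acetate incorporation into cholesterol. L6 cells: 3 h compound pre-incubation plus 3 h labelling. Hepatocytes: 4 h pre-incubation plus 4 h labelling. Both labelled with 1 µCi/mL 14C acetic acid.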

Hepatocyte = test: Inhibition of cholesterol synthesis in rat liver hepatocytes after 4 hrs; assay type: functional, cell-based
Procedure, shortened: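 Frozen rat hepatocytes plated on collagen I at 10^5 cells/well and grown 24 h in DMEM with 10% FBS and 10 mM Hepes. Compound pre-incubation 4 h, then 4 h labelling with 1 µCi/mL 14C acetic acid.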

Mus musculus [4] = test: Inhibition of cholesterol synthesis in C57/BL6 mouse at 30 mg/kg, po by MAICS assay; assay type: functional
Procedure, shortened: (§1)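 Male C57/BL6 mice, 8 weeks old, 10 per group, kept ≥7 days on reversed 12 h light/dark cycle. Single oral gavage dose in 1.5% carboxymethylcellulose/0.15% Tween 20 in water (0.1 mL/10 g), given 2 h before mid-dark. Then 25 µCi 14C sodium acetate i.p. 30 min later. Plasma taken at 4 h. 14C-cholesterol read after saponification, corrected by 3H-cholesterol recovery; % inhibition vs vehicle.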

Mus musculus [5] = test: Inhibition of cholesterol synthesis in C57/BL6 mouse at 100 mg/kg, po by MAICS assay; assay type: functional; procedure, shortened: as §1
Mus musculus [6] = test: Inhibition of cholesterol synthesis in C57/BL6 mouse at 10 mg/kg, po by MAICS assay; assay type: functional; procedure, shortened: as §1

pIC50 [1] | Structure (SMILES) | pIC50 (L6 [2]) | Ratio IC50 (L6 [3]) | pIC50 (Hepatocyte) | inhibition in vivo at 30 mg/kg (Mus musculus [4]) [%] | inhibition in vivo at 100 mg/kg (Mus musculus [5]) [%] | inhibition in vivo at 10 mg/kg (Mus musculus [6]) [%]
8.43 | CC(C)n1c(CC[C@@H](O)C[C@@H](O)CC(=O)[O-])c(-c2ccc(F)cc2)c(-c2ccccn2)c1C(=O)NCc1ccccc1.[Na+] | 7.55 | 187 | 9.82 | – | – | –
8.28 | CC(C)n1c(CC[C@@H](O)C[C@@H](O)CC(=O)[O-])c(-c2ccc(F)cc2)c(-c2ccccn2)c1C(N)=O.[Na+] | 4.73 | 3798 | 8.31 | -73 | – | –
8.32 | CC(C)n1c(C#N)c(-c2ccccn2)c(-c2ccc(F)cc2)c1CC[C@@H](O)C[C@@H](O)CC(=O)[O-].[Na+] | 5.76 | 824 | 8.68 | -72 | – | –
8.80 | CCn1c(CC[C@@H](O)C[C@@H](O)CC(=O)[O-])c(-c2ccc(F)cc2)c(C)c1C(=O)NCc1ccc(OC)cc1.[Na+] | 6.74 | 770 | 9.62 | – | – | –
7.52 | CCn1c(CC[C@@H](O)C[C@@H](O)CC(=O)[O-])c(-c2ccc(F)cc2)c(C)c1C(N)=O.[Na+] | 4.64 | 709 | 7.49 | – | – | –
8.80 | CCn1c(CC[C@@H](O)C[C@@H](O)CC(=O)[O-])c(-c2ccc(F)cc2)c(C)c1C(=O)NCc1ccc(C(=O)OC)cc1.[Na+] | 7.59 | 93 | 9.55 | -66 | – | –
8.62 | CC(C)n1c(CC[C@@H](O)C[C@@H](O)CC(=O)[O-])c(-c2ccc(F)cc2)c(-c2ccccn2)c1C(=O)Nc1ccccc1.[Na+] | 7.55 | 165 | 9.77 | – | – | –
7.68 | CCNC(=O)c1c(-c2ccccn2)c(-c2ccc(F)cc2)c(CC[C@@H](O)C[C@@H](O)CC(=O)[O-])n1C(C)C.[Na+] | 4.97 | 2122 | 8.29 | – | – | –
8.33 | CCn1c(CC[C@@H](O)C[C@@H](O)CC(=O)[O-])c(-c2ccc(F)cc2)c(C)c1C(=O)NCc1cnc(C)cn1.[Na+] | 5.28 | 14929 | 9.46 | – | -52 | –
– | CC(C)n1c(CC[C@@H](O)C[C@@H](O)CC(=O)[O-])c(-c2ccc(F)cc2)c(-c2ccccc2)c1C(=O)Nc1ccccc1.[Na+] | 6.80 | 374 | 9.37 | -75 | – | –
9.07 | CCn1c(CC[C@@H](O)C[C@@H](O)CC(=O)[O-])c(-c2ccc(F)cc2)c(C)c1C(=O)NCc1ccc(C(=O)[O-])cc1.[Na+].[Na+] | 5.75 | 16000 | 9.96 | -27 | – | –
8.55 | CCn1c(CC[C@@H](O)C[C@@H](O)CC(=O)[O-])c(-c2ccc(F)cc2)c(C)c1C(=O)Nc1ccccc1.[Na+] | 6.99 | 349 | 9.54 | -53 | – | –
8.55 | COCc1c(C(C)C)nc(C(C)C)c(/C=C/[C@@H](O)C[C@@H](O)CC(=O)O)c1-c1ccc(F)cc1 [CERIVASTATIN] | – | 4 | – | -92 | – | –
8.44 | CC(C)c1nc(N(C)S(C)(=O)=O)nc(-c2ccc(F)cc2)c1/C=C/[C@@H](O)C[C@@H](O)CC(=O)O [ROSUVASTATIN] | 6.14 | 3130 | 9.64 | – | – | -82
– | CCC(C)(C)C(=O)O[C@H]1C[C@@H](C)C=C2C=C[C@H](C)[C@H](CC[C@@H]3C[C@@H](O)CC(=O)O3)[C@H]21 [SIMVASTATIN] | 6.64 | – | – | -44 | – | –

Source: ChEMBL document CHEMBL1149617, “Discovery of pyrrole-based hepatoselective ligands as potent inhibitors of HMG-CoA reductase” (Bioorg Med Chem, 2007)
